Measurements reported in ChEMBL document CHEMBL4028901, “Novel Antitubercular 6-Dialkylaminopyrimidine Carboxamides from Phenotypic Whole-Cell High Throughput Screening of a SoftFocus Library: Structure-Activity Relationship and Target Identification Studies” (J Med Chem, 2017).
Values after ≈ are worked out from the molar mass of the structure shown.

Columns and labels:
Vero = test: Cytotoxicity against African green monkey Vero cells assessed as reduction in cell viability by MTT assay; format: cell-based; settings: Chlorocebus sabaeus
Summary of the method: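 MTT assay in Vero cells, samples in triplicate on one occasion. Stocks at 20 mg/mL in DMSO, diluted in complete medium as 10-fold serial dilutions over 6 concentrations. Emetine used as reference. IC50 derived by non-linear dose-response curve fitting.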

[1] = system: Mycobacterium tuberculosis; test: Antibacterial activity against Mycobacterium tuberculosis H37RvMA grown in 7H9/ADC medium measured 7 to 14 days post inoculation by broth microdilution method; format: functional
[2] = Kinetic solubility of the compound in pH 7.4 solution at 10 to 220 uM after 2 hrs by shake flask method; format: physicochemical; settings: for Kinetic_solubility: buffer, pH 7.4, 2 h, 220 µM; for solubility kinetic at 2 h: pH 7.4 solution, pH 7.4, read-out: Kinetic_solubility
[3] = system: Mycobacterium tuberculosis; test: Antibacterial activity against wild type Mycobacterium tuberculosis H37Rv grown in GAST/Fe medium measured on day 14 post inoculation by broth microdilution method; format: functional; settings: 336 h
Summary of the method: (§1)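 H37RvMa grown to OD600 0.6–0.7, diluted 1:100 in GAST/Fe. Compounds two-fold serially diluted from a top concentration of 640 μM, in duplicate. Incubated at 37 °C with humidification.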

[4] = system: Mycobacterium tuberculosis; test: Antibacterial activity against Mycobacterium tuberculosis H37RvMA grown in GAST/Fe medium measured 7 to 14 days post inoculation by broth microdilution method; format: functional; summary of the method: as §1
[5] = system: Mycobacterium tuberculosis; test: Antibacterial activity against cytochrome bd oxidase knockout GFP-fused Mycobacterium tuberculosis H37RvMA grown in 7H9/GLU/ADC medium measured on day 7 and day 14 post inoculation by fluorescence plate reader assay; format: functional
[6] = Kinetic solubility of the compound in fasted-state simulated intestinal fluid at 10 to 220 uM at pH 6.5 after 2 hrs by shake flask method; format: physicochemical; settings: read-out: Kinetic_solubility
Summary of the method: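 Miniaturised shake flask. 10 mM DMSO stocks spiked 1:50 into duplicate FaSSIF (pH 6.5), 2% final DMSO. Shaken 2 h at 25 °C, filtered, analysed by HPLC-DAD against calibration standards (10–220 μM).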

[7] = Lipophilicity, log P of the compound at 100 uM at pH 7.4 after 3 hrs by shake-flask method; format: physicochemical; settings: buffer
Summary of the method: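 Shake-flask method run in triplicate. A 10 mM stock was spiked into a 1:1 mixture of phosphate buffer (pH 7.4) and n-octanol, then shaken at 1500 rpm on an orbital shaker for 3 h at room temperature.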

Compound | IC50 (Vero) [µM] | MIC99 [1] [µM] | Kinetic_solubility [2] [µM] | MIC99 [3] [µM] | MIC99 [4] [µM] | solubility kinetic at 2 h [2] [µM] | MIC99 [5] [µM] | solubility kinetic at 2 h [6] [µM] | logD at 3 h, 100 µM [7]
CN(Cc1ccc(F)cc1)c1cc(C(=O)Nc2ccccc2)ncn1 | 297 | 6.25 (≈ 2.1 µg/mL) | < 5 | 10 (≈ 3.36 µg/mL) | 1.56 (≈ 0.525 µg/mL) | – | – | – | –
CN(Cc1ccc(F)cc1)c1cc(C(=O)Nc2ccccc2)cnn1 | 279 | > 50 | 40 | – | > 50 | – | – | – | –
CN(Cc1ccc(Cl)cc1)c1cc(C(=O)Nc2ccncc2)ncn1 | 282 | – | < 5 | – | 10 (≈ 3.54 µg/mL) | – | – | – | –
CCN(Cc1ccc(Cl)cc1)c1cc(C(=O)Nc2ccccc2)ncn1 | 272 | > 50 | 5 | – | 40 (≈ 14.7 µg/mL) | – | – | – | –
O=C(Nc1ccccc1)c1cc(N2CCc3ccccc3C2)ncn1 | – | > 160 | < 5 | – | > 160 | – | – | – | –
CN(Cc1ccc(C(F)(F)F)cc1)c1cc(C(=O)Nc2ncn(C)n2)ncn1 | 28 | 50 (≈ 19.6 µg/mL) | 173 | – | 10 (≈ 3.91 µg/mL) | – | – | – | –
CN(Cc1ccc(F)cc1)c1cc(C(=O)Nc2ccc(N3CCOCC3)cc2)ncn1 | 237 | 0.78 (≈ 0.329 µg/mL) | < 5 | – | 0.6 (≈ 0.253 µg/mL) | – | – | – | –
Cc1c(C(=O)Nc2ccc(F)cc2)ncnc1N(C)Cc1ccc(F)cc1 | 271 | > 50 | – | – | 37 (≈ 13.6 µg/mL) | < 5 | – | – | –
CN(Cc1ccccc1)c1cc(C(=O)Nc2ccccc2)ncn1 | 314 | 20 (≈ 6.37 µg/mL) | < 5 | – | 10 (≈ 3.18 µg/mL) | – | – | – | –
O=C(Nc1ccccc1)c1cc(OCc2ccccc2)ncn1 | – | > 160 | – | – | – | – | – | – | –
O=C(Nc1ccccc1)c1ccc(=O)n(Cc2ccc(F)cc2)c1 | 310 | > 50 | 170 | – | > 50 | – | – | – | –
CN(C)CCOc1ccc(NC(=O)c2cc(N(C)Cc3ccc(F)cc3)ncn2)cc1 | – | 25 (≈ 10.6 µg/mL) | 155 | – | 12.5 (≈ 5.29 µg/mL) | – | – | – | –
CN(Cc1ccc(F)cc1)c1cc(C(Nc2ccc(F)cc2)C(F)(F)F)ncn1 (stereo unspecified) | 41.7 | 37 (≈ 15.1 µg/mL) | < 5 | – | 19 (≈ 7.76 µg/mL) | – | – | – | –
COc1ccc(NC(=O)c2cc(N(C)Cc3ccc(F)cc3)ncn2)cc1 | 60.5 | 5 (≈ 1.83 µg/mL) | 62 | – | 2.5 (≈ 0.916 µg/mL) | – | – | – | –
CN(Cc1ccc(F)cc1)c1cncc(C(=O)Nc2ccc(F)cc2)n1 | 282 | > 50 | – | – | > 50 | < 5 | – | – | –
CN(Cc1ccc(F)cc1)c1nc(C(=O)Nc2ccccc2)cs1 | 279 | > 50 | – | – | > 50 | < 5 | – | – | –
CN(Cc1cccc(Cl)c1)c1cc(C(=O)Nc2ccccc2)ncn1 | – | 20 (≈ 7.06 µg/mL) | < 5 | – | 10 (≈ 3.53 µg/mL) | – | – | – | –
COc1ccc(NC(=O)c2cc(N(C)Cc3ccc(Cl)cc3)nc(NC3CC3)n2)cc1 | – | > 50 | 5 | – | > 160 | – | – | – | –
CN1CCN(c2cccc(NC(=O)c3cc(N(C)Cc4ccc(F)cc4)ncn3)c2)CC1 | 118 | 37 (≈ 16.1 µg/mL) | 74 | – | 37 (≈ 16.1 µg/mL) | – | – | – | –
COc1ccc(NC(=O)c2ccnc(N(C)Cc3ccc(F)cc3)n2)cc1 | 273 | > 50 | – | – | > 50 | < 5 | – | – | –
CN1CCN(c2ccc(NC(=O)c3cc(N(C)Cc4ccc(F)cc4)ncn3)cn2)CC1 | 126 | > 50 | 150 | – | 19 (≈ 8.27 µg/mL) | – | – | – | –
CN(Cc1ccc(Cl)cc1)c1cc(C(=O)Nc2ccccc2)ncn1 | 207 | 5 (≈ 1.76 µg/mL) | < 5 | – | 2.3 (≈ 0.811 µg/mL) | – | – | – | –
CN(Cc1ccccn1)c1cc(C(=O)Nc2ccccc2)ncn1 | – | > 160 | – | – | – | – | – | – | –
CN(Cc1ccc(C#N)cc1)c1cc(C(=O)Nc2ccccc2)ncn1 | – | > 50 | – | – | 20 (≈ 6.87 µg/mL) | < 5 | – | – | –

Compound | IC50 (Vero) [µM] | MIC99 [1] [µM] | Kinetic_solubility [2] [µM] | MIC99 [3] [µM] | MIC99 [4] [µM] | solubility kinetic at 2 h [2] [µM] | MIC99 [5] [µM] | solubility kinetic at 2 h [6] [µM] | logD at 3 h, 100 µM [7]
COCCOc1ccc(NC(=O)c2cc(N(C)Cc3ccc(F)cc3)ncn2)cc1 | 244 | 2.3 (≈ 0.944 µg/mL) | < 5 | – | 1.56 (≈ 0.64 µg/mL) | – | – | – | –
COc1ccc(NC(=O)c2cc(N(C)Cc3ccccc3)ncn2)cc1 | 287 | 20 (≈ 6.97 µg/mL) | – | – | 10 (≈ 3.48 µg/mL) | – | >20 | < 5 | 4.07
COc1ccc(NC(=O)c2cc(N(C)Cc3cccc(F)c3)ncn2)cc1 | 272 | 37 (≈ 13.6 µg/mL) | – | 2.5 to 5 (≈ 0.916 to 1.83 µg/mL) | 5 (≈ 1.83 µg/mL) | – | – | – | –
CN(Cc1ccc(F)cc1)c1ccnc(C(=O)Nc2ccccc2)c1 | 298 | – | – | – | 10 (≈ 3.35 µg/mL) | < 5 | – | – | –
Cc1nc(C(=O)Nc2ccccc2)cc(N(C)Cc2ccc(Cl)cc2)n1 | – | > 160 | – | – | > 160 | – | – | – | –
CN(Cc1ccc(C(F)(F)F)nc1)c1cc(C(=O)Nc2ccc(N3CCOCC3)cn2)ncn1 | 211 | 3.13 (≈ 1.48 µg/mL) | < 5 | – | 2.3 (≈ 1.09 µg/mL) | – | – | – | –
CN(Cc1ccc(F)cc1)c1cc(-c2nnc(-c3ccccc3)[nH]2)ncn1 | 277 | > 50 | < 5 | – | 25 (≈ 9.01 µg/mL) | – | – | – | –
Cc1csc(NC(=O)c2cc(N(C)Cc3ccc(F)cc3)ncn2)n1 | – | 37 (≈ 13.2 µg/mL) | < 5 | – | 5 (≈ 1.79 µg/mL) | – | – | – | –
CN1CCN(c2ccc(NC(=O)c3cc(N(C)Cc4ccc(C(F)(F)F)nc4)ncn3)cc2)CC1 | 45.2 | 12.5 (≈ 6.07 µg/mL) | 165 | – | 12.5 (≈ 6.07 µg/mL) | – | – | – | –
CC(=O)N1CCN(c2ccc(NC(=O)c3cc(N(C)Cc4ccc(C(F)(F)F)nc4)ncn3)cc2)CC1 | > 50 | 4.7 (≈ 2.41 µg/mL) | – | – | 2.3 (≈ 1.18 µg/mL) | < 5 | – | – | –
C[C@H]1COc2c(N3CCN(C)CC3)c(F)cc3c(=O)c(C(=O)O)cn1c23 [LEVOFLOXACIN] | – | – | – | 0.64 (≈ 0.231 µg/mL) | – | – | – | – | –
CN(c1ccccc1)c1cc(C(=O)Nc2ccccc2)ncn1 | – | > 160 | < 5 | – | – | – | – | – | –
CC(C)NC(=O)c1cc(N(C)Cc2ccc(C(F)(F)F)cc2)ncn1 | 217 | > 50 | 13 | – | > 160 | – | – | – | –
CN(CCc1ccccc1)c1cc(C(=O)Nc2ccccc2)ncn1 | – | 80 (≈ 26.6 µg/mL) | < 5 | – | – | – | – | – | –
CN(Cc1ccc(F)cc1)c1cc(C(=O)Nc2ccon2)ncn1 | – | > 50 | – | – | 160 (≈ 52.4 µg/mL) | – | – | – | –
COc1ccc(NC(=O)c2cc(N(C)Cc3ccc(Cl)cc3)nc(N)n2)cc1 | – | > 50 | – | – | > 160 | < 5 | – | – | –
CN(Cc1ccccc1)c1cc(C(=O)N(C)c2ccccc2)ncn1 | – | > 160 | – | – | – | – | – | – | –
CN(CC1CCCCC1)c1cc(C(=O)Nc2ccccc2)ncn1 | 178 | > 50 | – | – | 40 (≈ 13 µg/mL) | – | – | – | –
NNC(=O)c1ccncc1 [ISONIAZID] | – | – | – | 0.18 (≈ 0.0247 µg/mL) | – | – | – | – | –
CN(Cc1ccccc1Cl)c1cc(C(=O)Nc2ccccc2)ncn1 | – | > 160 | < 5 | – | – | – | – | – | –
CN(Cc1ccc(F)cc1)c1cc(C(=O)Nc2ccn(C)n2)ncn1 | – | > 50 | 90 | – | 40 (≈ 13.6 µg/mL) | – | – | – | –
CN(Cc1ccc(F)cc1)c1cc(NC(=O)c2ccccc2)ncn1 | – | – | 5 | – | > 160 | – | – | – | –
O=C(Nc1ccccc1)c1cc(NCc2ccccc2)ncn1 | – | > 160 | < 5 | – | – | – | – | – | –
